In ChEMBL document CHEMBL1142125, “Bioactive lignans from Peperomia duclouxii” (J Nat Prod, 2007):
Values after ≈ are worked out from the molar mass of the structure shown.

Columns and labels:
[1] = system: WI-38 VA13; assay: Growth inhibition of human VA13 cells; type: functional, cell-based
In short: (§1)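 Growth inhibition assays. WI-38 cells were kept in Eagle's MEM and VA-13 cells in RITC 80-7, both with 10% (v/v) FBS and 80 µg/mL kanamycin. HepG2 cells were kept in D-MEM with 10% (v/v) FBS and 80 µg/mL kanamycin. IC50 is the concentration giving 50% growth inhibition.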

[2] = system: HepG2; assay: Growth inhibition of human HepG2 cells; type: functional, cell-based; in short: as §1
[3] = system: WI-38; assay: Growth inhibition of human WI38 cells; type: functional, cell-based; in short: as §1
[4] = system: A549; assay: Inhibition of IL-1-alpha-induced ICAM1 in human A549 cells; type: functional, cell-based
In short: (§2)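 ICAM-1 induction assay. Human A549 cells were grown in RPMI 1640 with heat-inactivated 10% FBS, penicillin G and streptomycin. Cells were stimulated with recombinant IL-1α or TNF-α. Cell-surface ICAM-1 was detected with mouse anti-human ICAM-1 antibody C167 plus a peroxidase-conjugated goat anti-mouse IgG, and an IC50 was derived.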

[5] = system: A549; assay: Cytotoxicity against human A549 cells by MTT assay; type: cell-based
In short: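 Cell viability was measured by MTT assay in human A549 cells grown in RPMI 1640 with heat-inactivated 10% FBS, penicillin G and streptomycin. This was done alongside the IL-1α/TNF-α-stimulated ICAM-1 induction assay, and an IC50 was derived.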

[6] = system: A549; assay: Inhibition of TNF-alpha-induced ICAM1 in human A549 cells; type: functional, cell-based; in short: as §2
[7] = Effect on calcein accumulation in human multidrug-resistant 2780AD cells at 25 ug/mL relative to control; type: functional, A2780 ADR
In short: (§3)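 Calcein accumulation assay. Multidrug-resistant human ovarian cancer 2780AD (AD10) cells were grown in RPMI-1640 with 10% (v/v) FBS and 80 µg/mL kanamycin. Calcein formed from calcein AM by endogenous esterase served as the efflux probe. Cells were tested at 0.25, 2.5 and 25 µg/mL. Read-out was fluorescence per well, as the mean of triplicates, expressed relative to the untreated control or to the verapamil positive control.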

[8] = Effect on calcein accumulation in human multidrug-resistant 2780AD cells at 0.25 ug/mL relative to control; type: functional, A2780 ADR; in short: as §3
[9] = Effect on calcein accumulation in human multidrug-resistant 2780AD cells at 25 ug/mL relative to verapamil; type: functional, A2780 ADR; in short: as §3
[10] = Effect on calcein accumulation in human multidrug-resistant 2780AD cells at 0.25 ug/mL relative to verapamil; type: functional, A2780 ADR; in short: as §3
[11] = Effect on calcein accumulation in human multidrug-resistant 2780AD cells at 2.5 ug/mL relative to verapamil; type: functional, A2780 ADR; in short: as §3
[12] = Effect on calcein accumulation in human multidrug-resistant 2780AD cells at 2.5 ug/mL relative to control; type: functional, A2780 ADR; in short: as §3

Row | Compound | IC50 [2] [µg/mL] | IC50 [4] [µM] | IC50 [6] [µM] | IC50 [1] [µg/mL] | IC50 [3] [µg/mL] | IC50 [5] [µM] | Activity [7] [%] | Activity [8] [%] | Activity [9] [%] | Activity [10] [%] | Activity [11] [%] | Activity [12] [%]
1 | COc1cc(C[C@H]2CO[C@H](c3cc(OC)c4c(c3)OCO4)[C@H]2CO)cc2c1OCO2 | 72 (≈ 173 µM) |  |  | 99.1 (≈ 238 µM) | 74.3 (≈ 178 µM) |  |  |  |  |  |  | 
2 | COc1cc([C@@H]2OC[C@@H]3[C@H]2CO[C@H]3c2cc(OC)c3c(c2)OCO3)cc(O)c1O | 13.2 (≈ 32.8 µM) |  |  | 5.3 (≈ 13.2 µM) | 49.8 (≈ 124 µM) |  | 169 | 101 | 117 | 103 | 92 | 105
3 | COc1cc([C@H]2OC[C@@H]3C(c4cc(OC)c(O)c(OC)c4)OC[C@H]23)ccc1O (some centres not stated) [MEDIORESINOL] | 84.7 (≈ 218 µM) |  |  | > 100 | 76.9 (≈ 198 µM) |  |  |  |  |  |  | 
4 | COc1ccc(CCN(C)CCCC(C#N)(c2ccc(OC)c(OC)c2)C(C)C)cc1OC (configuration not stated) [VERAPAMIL] |  |  |  |  |  |  | 145 | 99 | 100 | 100 | 100 | 114
5 | COc1cc([C@H]2OC[C@@H]3C(=O)OC[C@@H]32)cc(OC)c1OC [ZHEPIRESINOL] | 60.2 (≈ 205 µM) |  |  | 50.7 (≈ 172 µM) | 57.7 (≈ 196 µM) |  |  |  |  |  |  | 

Further lines, with some results ahead:

Row | IC50 [2] [µg/mL] | IC50 [4] [µM] | IC50 [6] [µM] | Compound | IC50 [1] [µg/mL] | IC50 [3] [µg/mL] | IC50 [5] [µM] | Activity [7] [%] | Activity [8] [%] | Activity [9] [%] | Activity [10] [%] | Activity [11] [%] | Activity [12] [%]
6 | > 100 |  |  | COc1cc([C@@H]2OC[C@@H]3[C@H]2CO[C@H]3c2cc(OC)c3c(c2)OCO3)cc(OC)c1O | > 100 | 96.6 (≈ 232 µM) |  |  |  |  |  |  | 
7 | 74.4 (≈ 148 µM) | 107 | 13.4 | COc1cc([C@@H]2c3c(cc4c(c3OC)OCO4)C[C@H](COC(C)=O)[C@@H]2COC(C)=O)cc(OC)c1O | 62.4 (≈ 124 µM) | 41.3 (≈ 82.2 µM) | > 316 |  |  |  |  |  | 
8 | > 100 |  |  | COc1cc([C@H]2OC[C@H]3[C@@H]2CO[C@@H]3c2ccc3c(c2)OCO3)cc(OC)c1O | > 100 | > 100 |  |  |  |  |  |  | 
9 | 0.48 (≈ 0.883 µM) |  |  | COc1cccc2c1C(=O)c1c(O)c3c(c(O)c1C2=O)C[C@@](O)(C(=O)CO)C[C@@H]3O[C@H]1C[C@H](N)[C@H](O)[C@H](C)O1 [DOXORUBICIN] | 0.08 (≈ 0.147 µM) | 0.76 (≈ 1.4 µM) |  |  |  |  |  |  | 
10 | 0.05 (≈ 0.0586 µM) |  |  | CC(=O)O[C@H]1C(=O)[C@@]2(C)[C@H]([C@H](OC(=O)c3ccccc3)[C@]3(O)C[C@H](OC(=O)[C@H](O)[C@@H](NC(=O)c4ccccc4)c4ccccc4)C(C)=C1C3(C)C)[C@]1(OC(C)=O)CO[C@@H]1C[C@@H]2O [PACLITAXEL] | 0.01 (≈ 0.0117 µM) | 0.02 (≈ 0.0234 µM) |  |  |  |  |  |  | 
